IDH1 R132H inh = inhibitors of human IDH1 R132H | O75874 | IDH1 R132H reductase, diaphorase/resazurin fluorescence, 60 min | inhibition, % at 10 µM | 70,000 compounds, 0.18% hits; in the data active = inhibition above about 34%; inconclusive = no clear call, values can overlap the other calls; inactive = below about 11%;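 note: 0% = DMSO and 100% = no enzyme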
Target sequence (O75874 whole entry R132H): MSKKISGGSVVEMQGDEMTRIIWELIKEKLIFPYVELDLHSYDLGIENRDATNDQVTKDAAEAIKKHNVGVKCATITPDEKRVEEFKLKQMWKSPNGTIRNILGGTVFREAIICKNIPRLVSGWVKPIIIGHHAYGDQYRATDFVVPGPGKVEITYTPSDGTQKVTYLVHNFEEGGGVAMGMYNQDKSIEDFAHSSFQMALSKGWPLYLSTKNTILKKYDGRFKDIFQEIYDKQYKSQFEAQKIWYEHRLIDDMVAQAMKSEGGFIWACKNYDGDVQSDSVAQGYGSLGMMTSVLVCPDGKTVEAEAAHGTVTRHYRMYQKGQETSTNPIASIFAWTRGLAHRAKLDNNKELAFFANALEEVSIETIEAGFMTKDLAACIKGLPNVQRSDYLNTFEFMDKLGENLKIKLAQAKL
GASC1 inh = blocks human GASC-1 (KDM4C) demethylase activity; inhibition, % at 12.5 µM; Q9H3R0; 96,000 compounds, 0.15% hits; GST-KDM4C 2-372, H3K9me3 peptide, LANCE TR-FRET;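 active = mean replicate inhibition above about 25%, with at least 55% of replicates also reaching it, limit read from the data, passing the limit was not always enough; inconclusive = only one of those two conditions met; inactive = neither condition met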
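Material: GST-tagged GASC-1 (JMJD2C) catalytic fragment, aa 2-372 / Quantity: enzyme final amount 10 nM / Medium: HEPES buffer, pH 7.5, plus ascorbate / Doses: one test concentration per compound / Incubation: 30 min reaction, 60 min detection, RT / Measured by: LANCE TR-FRET / Read-out: inhibition from TR-FRET ratio decrease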
Pf Dd2 inh = P. falciparum Dd2 growth inhibition; SYBR Green, 72 h; active compounds read low; activity change, % at 10 µM; 94,000 compounds, 2.3% hits; AID 1159554; in the data active = activity change below about -80%; inconclusive = no clear call, values can overlap the other calls
T cruzi growth = blocks T. cruzi growth in NIH3T3 culture | inhibition, % at 8.34 µM | 77,000 compounds, 5.9% hits | AID 624255 | T. cruzi beta-gal in NIH3T3, GalScreen luminescence, 90 h;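 active = mean inhibition above about 93%, with at least 55% of replicates each passing it, limit read from the data, passing the limit was not always enough; inconclusive = only one of those two conditions holds; inactive = neither condition holds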
Numbers without * were called inactive; ? = inconclusive; . = not tested or not shown; ! = not active in a repeat. In the library only some 5.8% were active in any assay of this set; here they are far more common.

SMILES	IDH1 R132H inh	GASC1 inh	Pf Dd2 inh	T cruzi growth
C/C=C/c1ccc(C2[C@H]3CNC[C@@H]2N3Cc2cc(F)ccc2F)cc1 (stereo partly drawn)	.	3	-84*!	.
COc1ccccc1C#Cc1ccc([C@H]2[C@@H](C#N)N(C(=O)C3CCCC3)[C@H]2CO)cc1	.	-3	-97*	.
C[C@H]1CCCCO[C@@H](CN(C)C(=O)Nc2ccc(C(F)(F)F)cc2)[C@@H](C)CN([C@@H](C)CO)C(=O)c2cc(NS(=O)(=O)c3ccc(F)cc3)ccc2O1	.	0	-46	87
C[C@@H]1CN([C@@H](C)CO)S(=O)(=O)c2ccc(C#Cc3ccccc3F)cc2O[C@@H]1CN(C)C(=O)c1ccc2c(c1)OCO2	-2	4	-78	.
C[C@@H]1CN([C@H](C)CO)C(=O)c2cc(NC(=O)Nc3ccc(C(F)(F)F)cc3)ccc2O[C@@H](C)CCCCO[C@@H]1CN(C)Cc1ccncc1	.	0	-77	92
COc1cccc(CN2[C@@H](CO)[C@@H](c3ccccc3)C23CN(C(=O)C2CCCCC2)C3)c1	.	-2	0	.
COc1ccccc1-c1ccc2c(c1)[C@H]1[C@H](CCN1C(=O)C1CCCCC1)[C@@H](CO)N2	.	-1	-39	-3
C[C@@H]1C[C@H]2[C@@H]3CCC4=CC(=O)C=C[C@]4(C)[C@@]3(Cl)[C@@H](O)C[C@]2(C)[C@@]1(OC(=O)c1ccco1)C(=O)CCl	0	.	.	.
C[C@@H]1CN([C@H](C)CO)C(=O)c2cc(NC(=O)Nc3ccccc3)ccc2O[C@@H]1CN(C)Cc1ccc(C(=O)Nc2ccccc2N)cc1	.	-2	-85*	36
CCCN(C)C[C@H]1Oc2ncc(C#Cc3ccc(OC)cc3)cc2C(=O)N([C@H](C)CO)C[C@H]1C	0	4	-84*	.
C[C@H](CO)N1C[C@H](C)[C@H](CN(C)C(=O)Nc2cc(F)ccc2F)Oc2cc(/C=C/c3ccccc3)ccc2S1(=O)=O	0	-1	-88*	.
COc1ccc(-c2nn(C)c(=O)c3ccccc23)cc1NC(=O)COc1ccc(C)cc1	0	.	.	.
N#C[C@H]1[C@@H](c2ccccc2-c2ccccc2F)[C@H](CO)N1C(=O)Cc1ccccc1	.	0	-9	.
CCCNC(=O)N1CC(=O)N2[C@H](CO)[C@H](c3ccc(C#Cc4cccc(F)c4)cc3)[C@@H]2C1	.	1	-12	.
O=C(NCC(F)(F)F)[C@H]1[C@H](CO)[C@H]2Cn3c(cccc3=O)[C@@H]1N2C(=O)C1CCC1	.	-1	18	3
C[C@H](CO)N1C[C@H](C)[C@@H](CN(C)Cc2ccc3c(c2)OCO3)Oc2c(NC(=O)CCCCCC(=O)Nc3ccccc3N)cccc2C1=O	0	1	-85*	.
COc1cc(CN2CC3(CCN(S(=O)(=O)c4cccs4)CC3)c3c(n(C)c4cc(OC)ccc34)[C@@H]2CO)cc(OC)c1	.	0	-73	.
CN(C)CCCC[C@@H]1NC(=O)[C@H]2C[C@@H](C(=O)NCc3ccc(F)cc3)[C@@H](c3ccc(O)cc3)N2C1=O	42*	.	.	.
O=C(c1ccc(F)cc1)N1C[C@@H]2N[C@H](C1)C2c1ccc(/C=C/c2ccccc2)cc1 (stereo partly drawn)	.	-1	-27	.
COc1ccc(S(=O)(=O)N(C)C[C@@H]2OCCCC[C@H](C)Oc3ccc(NC(=O)Nc4cccc5ccccc45)cc3C(=O)N([C@H](C)CO)C[C@H]2C)cc1	0	-1	-86*	12
CCCC#Cc1ccc(CC[C@H]2O[C@H]3CC[C@H](CO)O[C@H]3C[C@@H]2n2cc(C(C)(C)O)nn2)cc1	.	.	-85*	.
N#C[C@@H]1[C@@H](c2ccc(C#CC3CCCC3)cc2)[C@H](CO)N1C(=O)Cc1ccccn1	.	-3	-74	.
CN1c2ccc(-c3ccc(F)cc3)cc2[C@H]2[C@H](CCN2C(=O)C2CCOCC2)[C@H]1CO	.	1	26	88
CCCNC(=O)[C@@H]1[C@@H](CO)[C@@H]2Cn3c(ccc(-c4ccc(OC)cc4)c3=O)[C@@H]2N1CC	.	13	2	.
O=C(Nc1ccccc1)N1CCCCN2[C@H](CO)[C@H](c3ccc(C#Cc4cccnc4)cc3)[C@@H]2C1	.	-3	-88*	85
SMILES	IDH1 R132H inh	GASC1 inh	Pf Dd2 inh	T cruzi growth
C[C@@H]1CN([C@@H](C)CO)C(=O)Cc2cc(NC(=O)Nc3ccccc3)ccc2O[C@H]1CN(C)Cc1ccc(-c2ccccc2)cc1	-6	-1	-88*	60
C[C@H](CO)N1C[C@H](C)[C@@H](CN(C)S(=O)(=O)c2ccc(Cl)cc2)OCc2ccccc2-c2c(n(C)c3ccccc23)C1=O	.	-1	-85*	81
CCCNC(=O)C[C@H]1CC[C@@H]2[C@@H](COc3ccc(NC(=O)c4cc(C)on4)cc3C(=O)N2C)O1	.	-1	-36	-9
C[C@@H]1CCCCO[C@@H](CN(C)Cc2ccc(Cl)c(Cl)c2)[C@H](C)CN([C@H](C)CO)C(=O)c2cc(NC(=O)Nc3ccc(C(F)(F)F)cc3)ccc2O1	0	12	-86*	51
COc1ccc2c3c(n(C)c2c1)[C@@H](CO)N(CC1CCCC1)CC31CCN(C(=O)CN(C)C)CC1	.	2	-85*	.
Cc1noc(C)c1S(=O)(=O)N(C)C[C@@H]1OCCCC[C@H](C)Oc2ccc(NC(=O)c3ccccc3)cc2C(=O)N([C@@H](C)CO)C[C@H]1C	.	-1	-88*	11
COc1ccc(C)cc1NC(=O)CN1C(=O)CN(c2ccccc2)C1=O	0	.	.	.
CCCNC(=O)C[C@H]1C[C@@H]2c3cc(NC(=O)c4cccnc4)ccc3O[C@@H]2[C@H](CO)O1	0	-1	2	-49
CS(=O)(=O)N1[C@H](C#N)[C@H](c2ccc(C#CC3CCCCC3)cc2)[C@H]1CO	.	-2	-20	99*
CCS(=O)(=O)N1CCC2(CC1)CN(S(=O)(=O)c1ccccc1)[C@@H](CO)c1c2c2ccc(OC)cc2n1C	.	0	-84*	.
Cc1noc(C)c1CSc1nc2sc(C)c(C)c2c(=O)n1C1CCCC1	0	.	.	.
COc1ccc(C#Cc2cnc3c(c2)C(=O)N([C@H](C)CO)C[C@@H](C)[C@@H](CN(C)C(=O)c2ccccc2F)O3)cc1	-2	19	-72	68
CO[C@H]1CN(C)C(=O)c2ccc(NC(=O)C3CC3)cc2OC[C@H](C)N(C(=O)c2cnccn2)C[C@H]1C	0	-1	15	-22
COc1ccc(S(=O)(=O)N(C)C[C@@H]2OCCCC[C@@H](C)Oc3ccc(NC(=O)Nc4ccc(C(F)(F)F)cc4)cc3C(=O)N([C@@H](C)CO)C[C@@H]2C)cc1	.	-1	-88*	85
C[C@H]1CN([C@@H](C)CO)C(=O)c2cc(NC(=O)Cc3cn(C)c4ccccc34)ccc2O[C@H]1CN(C)S(=O)(=O)c1cccs1	0	-2	-90*	62

Source: PubChem (Broad Institute)
